Laboratory results published in ChEMBL document CHEMBL1154767, “Reversal agent and linker variants of reversed chloroquines: activities against Plasmodium falciparum” (J Med Chem, 2010).

How the values were obtained:
Plasmodium falciparum [1] = assay: Antimalarial activity against chloroquine-resistant Plasmodium falciparum Dd2 after 72 hrs by fluorescence based method; format: functional, organism-based; conditions: Dd2, 72 h
In short: (§1)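 Asynchronous parasite cultures diluted with uninfected erythrocytes in RPMI-1640 plus 0.5% Albumax II to 0.2% parasitemia, 2% hematocrit. Drugs diluted from 10 mM DMSO stock, final 0 to 10^-4 M, triplicate wells. After 72 h under standard culture conditions, read by SYBR Green I fluorescence (ex 497, em 520 nm). IC50 from nonlinear regression of fluorescence vs log[drug].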

Plasmodium falciparum [2] = assay: Antimalarial activity against chloroquine-sensitive Plasmodium falciparum D6 after 72 hrs by fluorescence based method; format: functional, organism-based; conditions: D6, 72 h; in short: as §1
[3] = Therapeutic index, ratio of IC50 for C57B1/6J mice (Mus musculus) splenic lymphocyte to IC50 for chloroquine-resistant Plasmodium falciparum Dd2; conditions: read-out: TI
[4] = Therapeutic index, ratio of IC50 for C57B1/6J mice (Mus musculus) splenic lymphocyte to IC50 for chloroquine-sensitive Plasmodium falciparum D6; conditions: read-out: TI

## Clc1ccc2c(NCCCNCCN(c3ccccc3)c3ccccc3)ccnc2c1
Plasmodium falciparum [1]
  IC50: 27 nM
Plasmodium falciparum [2]
  IC50: 26 nM

## Clc1ccc2c(NCCCNCCCCN(Cc3ccccc3)Cc3ccccc3)ccnc2c1
Plasmodium falciparum [1]
  IC50: 11 nM
Plasmodium falciparum [2]
  IC50: 8 nM

## Clc1ccc2c(NCCCNCCN(Cc3ccccc3)Cc3ccccc3)ccnc2c1
Plasmodium falciparum [1]
  IC50: 6 nM
Plasmodium falciparum [2]
  IC50: 2 nM

## O=C(CN1CCN(c2ccnc3cc(Cl)ccc23)CC1)N(c1ccccc1)c1ccccc1
Plasmodium falciparum [1]
  IC50: 101 nM
Plasmodium falciparum [2]
  IC50: 49 nM

## Clc1ccc2c(NCCCNCCCN(Cc3ccccc3)Cc3ccccc3)ccnc2c1
Plasmodium falciparum [1]
  IC50: 34 nM
Plasmodium falciparum [2]
  IC50: 23 nM

## Clc1ccc2c(NCCNCCN(Cc3ccccc3)Cc3ccccc3)ccnc2c1
Plasmodium falciparum [1]
  IC50: 16 nM
Plasmodium falciparum [2]
  IC50: 10 nM

## Clc1ccc2c(N3CCN(CCN(Cc4ccccc4)Cc4ccccc4)CC3)ccnc2c1
Plasmodium falciparum [1]
  IC50: 115 nM
Plasmodium falciparum [2]
  IC50: 52 nM

## O=C(CNCCNc1ccnc2cc(Cl)ccc12)N(Cc1ccccc1)Cc1ccccc1
Plasmodium falciparum [1]
  IC50: 16 nM
Plasmodium falciparum [2]
  IC50: 14 nM

## O=C(CN(CCNc1ccnc2cc(Cl)ccc12)CC(=O)N(c1ccccc1)c1ccccc1)N(c1ccccc1)c1ccccc1
Plasmodium falciparum [1]
  IC50: 52 nM
Plasmodium falciparum [2]
  IC50: 30 nM

## Clc1ccc2c(NCCN(CCN(Cc3ccccc3)Cc3ccccc3)CCN(Cc3ccccc3)Cc3ccccc3)ccnc2c1
Plasmodium falciparum [1]
  IC50: 5 nM
Plasmodium falciparum [2]
  IC50: 2 nM

## Clc1ccc2c(NCCNCCCN(Cc3ccccc3)Cc3ccccc3)ccnc2c1
Plasmodium falciparum [1]
  IC50: 16 nM
Plasmodium falciparum [2]
  IC50: 7 nM

## CN(CCCNc1ccnc2cc(Cl)ccc12)CCCN1c2ccccc2CCc2ccccc21
Plasmodium falciparum [1]
  IC50: 5 nM
Plasmodium falciparum [2]
  IC50: 3 nM

## O=C(CNCCNc1ccnc2cc(Cl)ccc12)N(c1ccccc1)c1ccccc1
Plasmodium falciparum [1]
  IC50: 13 nM
[3]
  selectivity ratio: 4800
[4]
  selectivity ratio: 12000
Plasmodium falciparum [2]
  IC50: 5 nM
